Entries after “also recorded” stand apart in the source; their conditions may differ.
Columns and labels:
AVP-pVIc complexes [1] = molecular target: T1, AVP-pVIc complexes (Human adenovirus C serotype 2, UniProt P03252); assay: Inhibition of AVP-pVIc complexes, fluorogenic substrate assay; type: biochemical, adenovirus serotype 2
Trypsin = molecular target: T2, Trypsin (Bos taurus, UniProt P00760); assay: Selectivity assay with trypsin; type: biochemical
T2 sequence (P00760 24-246): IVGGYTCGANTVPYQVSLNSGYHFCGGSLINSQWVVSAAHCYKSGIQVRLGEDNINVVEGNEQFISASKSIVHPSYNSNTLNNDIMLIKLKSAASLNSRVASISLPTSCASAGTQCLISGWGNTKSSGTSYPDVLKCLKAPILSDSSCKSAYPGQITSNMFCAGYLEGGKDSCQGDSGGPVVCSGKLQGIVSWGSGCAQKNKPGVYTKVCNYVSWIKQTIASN
Method in brief: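 TPCK-treated trypsin was exposed to increasing compound at 21°C in 25 mM HEPES with 1 mM CaCl₂. Substrate hydrolysis was tracked as fluorescence increase (ex 496/em 523 nm). Rates were normalized to the no-inhibitor rate and expressed as % activity.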

[2] = molecular target: AVP (adenovirus proteinase) (Human adenovirus C serotype 2, UniProt P03252); assay: Inhibition of AVP; type: biochemical, adenovirus serotype 2
Method in brief: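 Purified adenovirus type 2 AVP was pre-incubated 9 min at 21°C with varied compound in 5 mM NaCl, 20 mM Tris-HCl pH 8, 0.025% DDM, 0.1 mM DTT. pVIc was then added to 20 μM for another 9 min. Rates with 5 μM (Cbz-Leu-Arg-Gly-Gly-NH)₂-Rhodamine were read every 10 s (ex 496/em 523 nm). IC50 came from a four-parameter logistic fit of initial rates.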

[3] = tested on: AVP and AVP-pVIc complexes; assay: Coarse screening of structural derivatives for enzyme inhibitors; type: biochemical, adenovirus serotype 2; conditions: 40 μM compound, 150 mM NaCl, 0.3 μM enzyme
Method in brief: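 AVP (adenovirus type 2, E. coli-expressed) or AVP-pVIc complexes (75 μM each, overnight at 4°C with 20 mM β-mercaptoethanol) were pre-incubated 9 min at 21°C with compound from 10 mM DMSO stock. Buffer was 20 mM Tris-HCl pH 8, 0.025% DDM, 0.1 mM DTT. For AVP, 40 μM pVIc was then added for 9 min more. Initial rates with 5 μM (Cbz-Leu-Arg-Gly-Gly-NH)₂-Rhodamine (ex 496/em 523 nm) were normalized to the no-inhibitor rate.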

Papain = molecular target: T3, Papain (Carica papaya, UniProt P00784); assay: Selectivity assay with papain; type: biochemical
T3 sequence (P00784 134-345): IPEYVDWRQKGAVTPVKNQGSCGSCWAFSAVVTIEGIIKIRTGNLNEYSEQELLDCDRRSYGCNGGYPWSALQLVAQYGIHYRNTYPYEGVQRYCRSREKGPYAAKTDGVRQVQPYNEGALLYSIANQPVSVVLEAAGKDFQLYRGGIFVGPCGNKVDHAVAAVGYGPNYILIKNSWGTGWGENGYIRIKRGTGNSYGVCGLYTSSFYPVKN
Method in brief: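 Papain was incubated with increasing compound for 10 min at 21°C in 25 mM sodium acetate with 1 mM DTT. Hydrolysis of the fluorogenic substrate was followed over time (ex 496/em 523 nm). Rates were normalized to the rate without inhibitor and reported as % activity.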

AVP-pVIc complexes [4] = molecular target: T1, AVP-pVIc complexes; assay: Competitive inhibition of AVP-pVIc complexes; type: biochemical, adenovirus serotype 2
AVP = AVP (Human adenovirus C serotype 2, UniProt P03252); assay: Mixed inhibition of AVP; type: biochemical, adenovirus serotype 2
[5] = molecular target: Adenovirus proteinase (AVP) (Human adenovirus 2) (UniProt P03252); conditions: cited from earlier work
[6] = 20 pM trypsin, 10 min, pH 7.5, 10 μM (Ile-Pro-Arg-NH)2-Rhodamine
[7] = 0.18 μM papain, pH 5, 10 μM (Phe-Arg-NH)2-Rhodamine
[8] = best fitting model, SigmaPlot Kinetic Module
[9] = concentrations 50-fold higher than that inhibiting AVP or AVP-pVIc by more than 90%

T1 sequence (P03252 whole entry, one chain of several): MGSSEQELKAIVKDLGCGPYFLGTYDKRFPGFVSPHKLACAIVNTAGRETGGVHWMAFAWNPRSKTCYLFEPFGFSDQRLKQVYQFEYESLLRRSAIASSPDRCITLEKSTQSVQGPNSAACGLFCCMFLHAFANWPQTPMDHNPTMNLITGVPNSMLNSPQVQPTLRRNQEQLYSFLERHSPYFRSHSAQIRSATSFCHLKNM
Chain of AVP (P03252 whole entry): as the sequence (P03252 whole entry, one chain of several) above
Chain of AVP (adenovirus proteinase) (P03252 whole entry): as the sequence (P03252 whole entry, one chain of several) above
Chain of Adenovirus proteinase (AVP) (Human adenovirus 2) (P03252 whole entry): as the sequence (P03252 whole entry, one chain of several) above
Chain of pVIc (P03274 whole entry, looked up): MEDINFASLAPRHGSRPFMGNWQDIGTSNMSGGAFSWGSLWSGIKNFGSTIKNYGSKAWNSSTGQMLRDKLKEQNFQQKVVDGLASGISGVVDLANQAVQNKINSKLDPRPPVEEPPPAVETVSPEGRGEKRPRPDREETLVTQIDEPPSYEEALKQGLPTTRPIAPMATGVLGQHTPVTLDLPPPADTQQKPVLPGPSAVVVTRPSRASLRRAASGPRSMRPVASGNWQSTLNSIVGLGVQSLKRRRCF

Compound: O=C1CN2CCN(CC2)CC(=O)Nc2ccc(cc2)S(=O)(=O)c2ccc(cc2)NC(=O)CN2CCN(CC2)CC(=O)Nc2ccc(cc2)S(=O)(=O)c2ccc(cc2)N1 [NSC 36806, 2,21-dithia-7,10,13,16,26,29,32,35-octaazaheptacyclo[34.2.2.23,6.210,13.217, 20.222,25.229,32]pentaconta-1(38),3,5,17,19,22,24,36,39,43,45,49-dodecaene-8,15,27,34-tetrone 2,2,21,21-tetraoxide]
- IC50 (AVP-pVIc complexes [1]): 18000 nM
- Inhibition of trypsin (Trypsin; [6]): did not inhibit

Compound: CC(C)CCN(CCC(C)C)CC(=O)Nc1ccc(S(=O)(=O)c2ccc(NC(=O)CN(CCC(C)C)CCC(C)C)cc2)cc1 [NSC 37248, 2-[bis(3-methylbutyl)amino]-N-[4-[4-[[2-[bis(3-methylbutyl)amino]acetyl]amino]phenyl]sulfonylphenyl]acetamide]
- IC50 [2]: 880 nM
- IC50 (AVP-pVIc complexes [1]): 2100 nM
- Inhibition of trypsin (Trypsin; [6]): No Inhibition
- Inhibition in coarse screen [3]: inhibit either the activation of AVP or the activity of AVP-pVIc complexes; also recorded: effective inhibitors
- Inhibition of papain (Papain; [7]): No Inhibition

Compound: O=C(CN(C1CCCCC1)C1CCCCC1)Nc1ccc(S(=O)(=O)c2ccc(NC(=O)CN(C3CCCCC3)C3CCCCC3)cc2)cc1 [NSC 37249, 2-(dicyclohexylamino)-N-[4-[4-[[2-(dicyclohexylamino)acetyl]amino]phenyl]sulfonylphenyl]acetamide]
- IC50 [2]: 140 nM
- Ki (AVP-pVIc complexes [4]; Ki AVP:pVIc, competitive inhibition model, substrate 2.5-20 μM): 403 nM
- Type of inhibition, AVP-pVIc complexes (AVP-pVIc complexes [4]; [8]): Competitive Inhibition; also recorded: competitive inhibitor
- IC50 (AVP-pVIc complexes [1]): 490 nM
- Inhibition of trypsin (Trypsin; [6]): No Inhibition
- Inhibition of trypsin (Trypsin; [9]): did not inhibit
- Inhibition of trypsin (Trypsin; concentrations up to 18 μM): no inhibition was observed
- Inhibition in coarse screen [3]: inhibit either the activation of AVP or the activity of AVP-pVIc complexes; also recorded: effective inhibitors
- Ki (AVP): 150 nM
- Type of inhibition, AVP (AVP; [8]): Mixed Inhibition
- Inhibition of papain (Papain; [7]): No Inhibition
- Inhibition of papain (Papain; [9]): did not inhibit
- Inhibition of papain (Papain; concentrations up to 50-fold the Ki for AVP): no inhibition was observed

Compound: CC1COCC(C)N1CC(=O)Nc1ccc(S(=O)(=O)c2ccc(NC(=O)CN3C(C)COCC3C)cc2)cc1 (centres unmarked) [NSC 106702, 2-(3,5-dimethylmorpholin-4-yl)-N-[4-[4-[[2-(3,5-dimethylmorpholin-4-yl)acetyl]amino]phenyl]sulfonylphenyl] acetamide]
- Inhibition in coarse screen [3]: inhibit either the activation of AVP or the activity of AVP-pVIc complexes

Compound: O=C(Nc1ccc(S(=O)(=O)c2ccc(NC(=O)C(F)(F)N3CCOCC3)cc2)cc1)C(F)(F)N1CCOCC1 [NSC 106721, N-[4-[4-[(2,2-difluoro-2-morpholin-4-ylacetyl)amino]phenyl]sulfonylphenyl]-2,2-difluoro-2-morpholin-4-ylacetamide]
- Inhibition in coarse screen [3]: inhibit either the activation of AVP or the activity of AVP-pVIc complexes

Compound: pVIc (from UniProt P03274)
- Kd [5]: 4400 nM
